This excerpt belongs to a sample that is enriched for hits.
HSF-1 act: increases HSF-1 driven luciferase reporter signal | NIH3T3-HGL HSF-1 luciferase reporter, MG132, 8 h; 100% = twice DMSO control signal | activation, % at 9 µM | 300,000 compounds, 1.7% hits | AID 504408;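 active = mean replicate activation of at least 50% with a set share of replicates each reaching 50%; inconclusive = only one of those two conditions met; inactive = mean below 50% and too few replicates reaching it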;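 note: 0% = median of the neutral control wells and 100% = twice that signal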
Hsp70 act: transcriptional activators of Hsp70; HeLa Hsp70 promoter luciferase reporter, luminescence; scaled: vehicle 0, proteasome-inhibitor control 100%; activation, % at 10 µM; 200,000 compounds, 0.04% hits; AID 1203;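 active = activation above the mean across all tested compounds plus 3 SD, cutoff set per campaign, cut at about 5.5% in these data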;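 note: 100% = MG132 at 30 µM as the positive control and 0% = DMSO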
HSF1 inhib: HSF1 inhibition. NIH3T3-HGL HSE-luciferase, MG132-induced, luminescence 8 h; stronger effect = lower value. activity change, negative = inhibition, % at 7.5 µM (by protocol). 300,000 compounds, 0.77% hits;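 active = more than half of replicate wells show activity change below -50%, luminescence cut by over half; inconclusive = some wells, but at most half, below -50%; inactive = no replicate well below -50%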;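 note: luciferase reports HSF-1 transcriptional activity via heat shock element; 0% = median of DMSO wells and -100% = zero luminescence signal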
L major viab: Leishmania major promastigote growth inhibition; 200,000 compounds, 9% hits; AID 1063; Leishmania major promastigotes, resazurin fluorescence viability; inhibition, % at 10 µM; in the data active = inhibition above about 50%;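 note: promastigotes grown with compound for 44 hours at 28 °C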
T cruzi repl: blocks replication of Trypanosoma cruzi; AID 1885; T. cruzi beta-gal in NIH3T3, luminescence, 90 h; 300,000 compounds, 1.4% hits; inhibition, % (concentration not given with the values);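 active = mean inhibition across valid replicates above about 55%, limit read from the data; inconclusive = mean below that limit but half or more replicates reach it; inactive = mean below it, under half of replicates reach it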;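 note: signal also drops with host cell toxicity which is not excluded here; 0% = plate median of DMSO wells and 100% = zero luminescence signal; higher percent means less beta-gal luminescence so fewer parasites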
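Incubation – ≥90 h infection period, 3 h prior cell attachment · System – NIH/3T3 fibroblasts plus reporter T. cruzi · Doses – compound pinned at 50 nL/well, DMSO · Read-out basis – percent inhibition of parasite-derived β-gal signal · Signal – luminescent β-galactosidase signal after 60 min lysis · Also added – 5000 T. cruzi trypomastigotes/well · Medium – Low-serum DMEM with 2% FBS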
* hit, by the source's call; ? = inconclusive; nt = not tested or not shown.

SMILES	HSF-1 act	Hsp70 act	HSF1 inhib	L major viab	T cruzi repl
COc1ccccc1C(=O)N1CCN(C2CCN(Cc3ccccc3)CC2)CC1	-2	0	6	91*	-2
CN(CC(=O)Nc1ccccc1Cl)C(=O)COC(=O)C1=COCCO1	8	nt	2	nt	-4
C=CCCCCCCCCC(=O)NNC1CC(=O)N(c2ccccc2)C1=O (stereo not given)	13	nt	-6	nt	0
CC1=C(C(=O)OC2CCCCC2)C(c2ccccc2Br)NC(=O)N1 (stereo not given)	0	nt	-1	nt	-7
O=C(O)c1ccc(-c2ncc[nH]2)cc1	-7	0	-6	0	-13
COc1ccc([N+](=O)[O-])cc1N(CC(O)CN(CC(C)C)CC(C)C)S(=O)(=O)c1ccccc1 (stereo not given)	30	0	-3	11	16
Cc1ccc(N2C(=O)C3C(C2=O)C2C=CC3C23CC3)c([N+](=O)[O-])c1 (stereo not given)	4	0	-7	1	2
O=C(O)C1C2CCC(O2)C1C(=O)Nc1ccccc1Br (stereo not given)	-2	nt	-2	nt	-7
CC(C)(C)NC(=O)c1nc2ccccc2s1	15	-1	-1	-3	-11
CC(=O)NS(=O)(=O)c1ccc(N=c2ssc3c2-c2ccc(C)cc2NC3(C)C)cc1	8	0	-12	-3	0
CCn1c(C)cc(/C=C2/NC(=O)N(c3ccccc3)C2=O)c1C	-55	0	-52*	17	12
O=C(CSc1ccc(Cl)cc1)Nc1ccccc1N1CCN(C(=O)c2ccccc2)CC1	27	0	13	72*	26
CCc1nnc(NC(=O)CSc2nnc(-c3ccccc3O)n2-c2ccc(C)cc2C)s1	18	0	5	99*	4
Cc1ccc(Oc2nc(CN3CCOCC3)nc3sc4c(c23)CCC(C)C4)cc1C (stereo not given)	-57	0	-43	97*	23
COc1ccc(CC(=O)NNC(=O)c2nn(Cc3ccccc3)c(=O)c3ccccc23)cc1OC	-3	nt	-3	nt	-11
Cc1ccc(NS(=O)(=O)c2cc(C(=O)NCCSc3ccc(C)cc3)ccc2C)cc1	21	0	26	100*	27
O=C(Oc1ccc(Cl)c2cccnc12)c1ccco1	-10	0	-6	99*	-11
COc1c(Cl)cc(Cl)cc1C(=O)Nc1ccc(C(=O)O)cc1	-3	0	2	-1	-28
CCOC(=O)C(=O)NNc1ccccc1C	3	0	-11	72*	-1
CC1CCN(S(=O)(=O)c2cn(CC(=O)Nc3ccc(C#N)cc3)cn2)CC1	0	nt	-4	nt	-15
CC1Cc2ccccc2N1CC(=O)NC(=O)NC1CCCCC1 (stereo not given)	-53	0	?	92*	1
CN(C)CCOC(C)(c1ccccc1)c1ccccn1 (stereo not given)	10	0	1	-5	-21
COc1ccc(C(CC(=O)Nc2nccs2)C(C)C)cc1 (stereo not given)	41	nt	6	nt	-3
CCC(C)n1c(SCC(=O)NC(=O)Nc2ccc3c(c2)OCCO3)nc2ccccc2c1=O (stereo not given)	54*	0	24	86*	66*
Cn1c(SCC(=O)NCCc2ccccc2)nc2c([nH]c3ccccc32)c1=O	34	0	11	93*	13
SMILES	HSF-1 act	Hsp70 act	HSF1 inhib	L major viab	T cruzi repl
O=C(NC1=NCCS1)c1ccc([N+](=O)[O-])cc1Cl	2	0	-5	-5	-10
Cc1ccccc1NC(=O)CC(C)S(=O)(=O)c1ccc2c(c1)NC(=O)CO2 (stereo not given)	62*	nt	17	nt	-14
C[C@@H](C(=O)N[C@@H](Cc1c[nH]c2ccccc12)C(=O)O)n1nnc2ccccc2c1=O	-17	nt	1	nt	-6
CC(C)NC(=O)c1cnc(N2CCN(c3ccccn3)CC2)c2ccccc12	37	1	7	3	18
Cc1nc2c(-c3ccccc3)c[nH]n2c(=O)c1Cc1ccccc1	-23	0	-24	59*	62*
C=CCSc1n[nH]c(-c2ccc(OCCC)cc2)n1	27	0	38	-2	3
CCOc1ccc(CN2CCN(CCCn3cccn3)CC2CCO)cc1 (stereo not given)	-1	0	-8	92*	12
CCOC(=O)Cc1nnc(Nc2cc(C)ccc2C)c2ccccc12	41	0	4	20	-25
CC(C)c1ccccc1NC(=S)NCc1ccncc1	14	0	-3	-1	-9
Cc1onc(-c2ccccc2Cl)c1C(=O)OCC(=O)Nc1cccc(S(=O)(=O)N2CCOCC2)c1	37	0	5	64*	-13
